Assays:
Mu-type opioid receptor [1] = biological target: T1, Mu-type opioid receptor (Homo sapiens, UniProt P35372); test: Displacement of [3H]diprenorphine from human cloned mu opioid receptor expressed in CHO cells; format: cell-based
[2] = biological target: T2, Kappa-type opioid receptor (Homo sapiens, UniProt P41145); test: Displacement of [3H]diprenorphine from human cloned kappa opioid receptor expressed in CHO cells; format: cell-based
[3] = biological target: T3, Delta-type opioid receptor (Homo sapiens, UniProt P41143); test: Inhibition of [3H]diprenorphine binding to human cloned delta opioid receptor expressed in CHO cells at 10 uM; format: cell-based
T3 sequence (P41143 whole entry): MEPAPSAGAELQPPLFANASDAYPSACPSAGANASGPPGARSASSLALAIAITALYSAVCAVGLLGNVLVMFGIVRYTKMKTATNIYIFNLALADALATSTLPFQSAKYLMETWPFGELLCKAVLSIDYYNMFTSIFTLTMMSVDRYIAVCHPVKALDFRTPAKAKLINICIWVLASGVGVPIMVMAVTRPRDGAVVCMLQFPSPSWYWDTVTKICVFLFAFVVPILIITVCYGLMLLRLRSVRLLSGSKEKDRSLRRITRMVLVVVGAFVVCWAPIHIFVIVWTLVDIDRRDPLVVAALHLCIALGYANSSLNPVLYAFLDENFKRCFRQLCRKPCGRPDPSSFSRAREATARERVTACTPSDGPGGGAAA
Procedure, shortened: (§1)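 Membranes from CHO cells stably expressing human δ, κ or μ receptor (10-80 µg protein) incubated with [3H]diprenorphine (0.5-1.0 nM) and competitor at 10 µM. Buffer: 50 mM Tris-HCl pH 7.8, 1 mM EGTA, 5 mM MgCl2, protease inhibitors. 60 min at room temperature, then GF/B filtration and scintillation counting. Nonspecific binding was defined with 10 µM naloxone. Read-out was % inhibition of specific binding.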

Mu-type opioid receptor [4] = biological target: T1, Mu-type opioid receptor; test: Antagonist activity against human cloned mu opioid receptor expressed in CHO cells assessed as inhibition of loperamide-stimulated [35S]GTP-gamma-S binding; format: functional, cell-based
[5] = biological target: T3, Delta-type opioid receptor; test: Displacement of [3H]diprenorphine from human cloned delta opioid receptor expressed in CHO cells; format: cell-based
[6] = biological target: T2, Kappa-type opioid receptor; test: Antagonist activity against human cloned kappa opioid receptor expressed in CHO cells assessed as inhibition of […]-stimulated [35S]GTPgammaS binding; format: functional, cell-based
[7] = biological target: T3, Delta-type opioid receptor; test: Antagonist activity against human cloned delta opioid receptor expressed in CHO cells assessed as inhibition of […]-stimulated [35S]GTP-gamma-S binding; format: functional, cell-based
Procedure, shortened: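 In receptor-expressing CHO membranes (50-100 µg protein), antagonist was added to mixtures containing […] agonist. Incubated 1 h at room temperature, then centrifuged; bound radioactivity was counted by scintillation.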

Mu-type opioid receptor [8] = biological target: T1, Mu-type opioid receptor; test: Inhibition of [3H]diprenorphine binding to human cloned mu opioid receptor expressed in CHO cells at 10 uM; format: cell-based; procedure, shortened: as §1
[9] = biological target: T2, Kappa-type opioid receptor; test: Inhibition of [3H]diprenorphine binding to human cloned kappa opioid receptor expressed in CHO cells at 10 uM; format: cell-based; procedure, shortened: as §1
Mu-type opioid receptor [10] = biological target: T1, Mu-type opioid receptor; test: Agonist activity at human cloned mu opioid receptor expressed in CHO cells assessed as stimulation of [35S]GTP-gamma-S binding; format: functional, cell-based
Procedure, shortened: (§2)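 CHO membranes expressing the relevant human receptor (50-100 µg protein) were exposed to a concentration series of agonist. Incubated 1 h at room temperature, centrifuged, and bound label counted. Potency and efficacy were assessed from stimulation.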

[11] = biological target: T2, Kappa-type opioid receptor; test: Partial agonist activity at human cloned kappa opioid receptor expressed in CHO cells assessed as stimulation of [35S]GTP-gamma-S binding; format: functional, cell-based; procedure, shortened: as §2
[12] = biological target: T3, Delta-type opioid receptor; test: Agonist activity at human cloned delta opioid receptor expressed in CHO cells assessed as stimulation of [35S]GTP-gamma-S binding; format: functional, cell-based; procedure, shortened: as §2

T2 sequence (P41145 whole entry): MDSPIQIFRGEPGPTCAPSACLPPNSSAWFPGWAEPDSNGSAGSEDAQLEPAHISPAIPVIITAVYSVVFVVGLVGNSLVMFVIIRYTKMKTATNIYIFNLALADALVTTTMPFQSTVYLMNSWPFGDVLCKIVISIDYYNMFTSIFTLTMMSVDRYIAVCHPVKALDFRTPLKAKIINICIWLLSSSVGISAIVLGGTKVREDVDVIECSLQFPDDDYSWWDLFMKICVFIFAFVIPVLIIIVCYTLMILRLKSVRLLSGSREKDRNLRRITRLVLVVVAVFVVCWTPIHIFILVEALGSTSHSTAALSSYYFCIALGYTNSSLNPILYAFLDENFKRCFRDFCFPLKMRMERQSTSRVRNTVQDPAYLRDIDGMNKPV
T1 sequence (P35372 whole entry): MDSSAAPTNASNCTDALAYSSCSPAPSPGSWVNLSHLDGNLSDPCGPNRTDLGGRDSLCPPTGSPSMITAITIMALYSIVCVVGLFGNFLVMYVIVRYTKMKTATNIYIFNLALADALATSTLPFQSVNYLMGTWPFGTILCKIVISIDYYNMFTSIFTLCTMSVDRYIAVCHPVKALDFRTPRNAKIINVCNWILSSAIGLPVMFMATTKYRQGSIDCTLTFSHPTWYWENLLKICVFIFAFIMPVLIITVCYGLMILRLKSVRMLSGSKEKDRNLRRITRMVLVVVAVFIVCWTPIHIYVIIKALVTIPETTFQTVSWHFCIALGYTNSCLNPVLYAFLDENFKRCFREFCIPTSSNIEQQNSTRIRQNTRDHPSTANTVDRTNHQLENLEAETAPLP

C[C@H]1CN2C[C@@H](c3ccccc3)CC[C@@H]2C[C@@]1(C)c1cccc(O)c1
Ki (Mu-type opioid receptor [1]): 430 nM | Ki [2]: 1400 nM | inhibition [3]: 49%

C[C@H]1CN2C[C@@H](c3ccccc3)CC[C@H]2C[C@@]1(C)c1cccc(O)c1
Ki (Mu-type opioid receptor [1]): 110 nM | Ki [2]: 440 nM | inhibition [3]: 51% | IC50 (Mu-type opioid receptor [4]): 110 nM

C[C@H]1[C@H]2CC[C@H](c3ccccc3)CN2CC[C@@]1(C)c1cccc(O)c1
Ki [5]: 25 nM | Ki (Mu-type opioid receptor [1]): 26 nM | Ki [2]: 35 nM | IC50 (Mu-type opioid receptor [4]): 190 nM

C[C@H]1CN2C[C@H](c3ccccc3)CC[C@H]2C[C@@]1(C)c1cccc(O)c1
IC50 [6]: 1.2 nM | IC50 [7]: 16 nM | Ki [5]: 31 nM | Ki (Mu-type opioid receptor [1]): 0.62 nM | IC50 (Mu-type opioid receptor [4]): 0.54 nM

C[C@H]1[C@@H]2CC[C@H](c3ccccc3)CN2CC[C@@]1(C)c1cccc(O)c1
Ki [5]: 190 nM | Ki (Mu-type opioid receptor [1]): 73 nM | Ki [2]: 100 nM | IC50 (Mu-type opioid receptor [4]): 150 nM

C[C@H]1[C@H]2CCCCN2CC[C@@]1(C)c1cccc(O)c1
inhibition (Mu-type opioid receptor [8]): 43% | Ki [2]: 520 nM | inhibition [3]: 47%

C[C@H]1CN2C[C@H](c3ccccc3)CC[C@@H]2C[C@@]1(C)c1cccc(O)c1
Ki [5]: 900 nM | Ki (Mu-type opioid receptor [1]): 110 nM | Ki [2]: 430 nM | IC50 (Mu-type opioid receptor [4]): 210 nM

C[C@H]1CN2CCCC[C@@H]2C[C@@]1(C)c1cccc(O)c1
Ki (Mu-type opioid receptor [1]): 710 nM | Ki [2]: 520 nM | inhibition [3]: 40%

C[C@H]1CN2CCCC[C@H]2C[C@@]1(C)c1cccc(O)c1
Ki (Mu-type opioid receptor [1]): 940 nM | inhibition [9]: 44% | inhibition [3]: 37%

C[C@H]1[C@@H]2CC[C@@H](c3ccccc3)CN2CC[C@@]1(C)c1cccc(O)c1
Ki [5]: 2.1 nM | Ki (Mu-type opioid receptor [1]): 0.9 nM | Ki [2]: 65 nM | EC50 (Mu-type opioid receptor [10]): 53 nM | EC50 [11]: 200 nM | EC50 [12]: 55 nM

C[C@H]1[C@@H]2CCCCN2CC[C@@]1(C)c1cccc(O)c1
Ki [5]: 220 nM | Ki (Mu-type opioid receptor [1]): 120 nM | Ki [2]: 69 nM | IC50 (Mu-type opioid receptor [4]): 1000 nM

C[C@H]1[C@H]2CC[C@@H](c3ccccc3)CN2CC[C@@]1(C)c1cccc(O)c1
Ki [5]: 280 nM | Ki (Mu-type opioid receptor [1]): 37 nM | Ki [2]: 16 nM | IC50 (Mu-type opioid receptor [4]): 120 nM
